Measured values pooled from the literature.
Lines come from different studies, so protocols differ.
Target: Dual serine/threonine and tyrosine protein kinase (DSTYK, Homo sapiens, UniProt Q6XUX3)
Residues used in one study (Q6XUX3 1-929): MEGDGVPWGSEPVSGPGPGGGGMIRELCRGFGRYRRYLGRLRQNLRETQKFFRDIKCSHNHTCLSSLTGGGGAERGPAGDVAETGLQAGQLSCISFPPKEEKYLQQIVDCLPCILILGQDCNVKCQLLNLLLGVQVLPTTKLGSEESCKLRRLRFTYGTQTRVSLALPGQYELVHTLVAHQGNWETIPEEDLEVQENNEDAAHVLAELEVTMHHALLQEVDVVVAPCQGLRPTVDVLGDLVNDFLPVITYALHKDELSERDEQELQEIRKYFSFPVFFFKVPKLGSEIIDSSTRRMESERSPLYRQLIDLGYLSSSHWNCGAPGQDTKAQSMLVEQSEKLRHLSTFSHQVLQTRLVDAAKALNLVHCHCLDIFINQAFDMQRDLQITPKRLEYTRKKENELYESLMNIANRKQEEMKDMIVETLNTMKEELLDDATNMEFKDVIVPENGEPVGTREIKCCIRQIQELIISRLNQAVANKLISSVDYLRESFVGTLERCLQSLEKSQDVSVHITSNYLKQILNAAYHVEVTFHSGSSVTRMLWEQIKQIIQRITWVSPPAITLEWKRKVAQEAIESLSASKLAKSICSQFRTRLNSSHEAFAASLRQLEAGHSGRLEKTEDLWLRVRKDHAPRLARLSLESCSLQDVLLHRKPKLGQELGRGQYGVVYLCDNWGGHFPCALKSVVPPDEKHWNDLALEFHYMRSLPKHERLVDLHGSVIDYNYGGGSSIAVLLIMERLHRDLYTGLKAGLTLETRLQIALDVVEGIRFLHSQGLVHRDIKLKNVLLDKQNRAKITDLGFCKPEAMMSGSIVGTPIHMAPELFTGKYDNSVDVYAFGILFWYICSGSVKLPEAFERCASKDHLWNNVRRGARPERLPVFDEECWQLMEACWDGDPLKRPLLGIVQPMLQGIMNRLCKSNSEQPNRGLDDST

SMILES | assay | setting | remaining binding
CCc1ccccc1C(=O)Nc1n[nH]c2c(C)c(F)c(C3C(C#N)=C(C)N(C)C(C)=C3C#N)cc12 | cell-free assay, competition with immobilised ligand | 1 µM | 95%
C=CC(=O)N1CCC(C(=O)NCC(=O)N2CCN(c3nc(-c4cnc(N)nc4C(F)F)nc(N4CCOCC4)n3)CC2)CC1 | binding, competition with immobilised ligand | 1 µM | 72%
COc1cnc(Nc2cccc(S(N)(=O)=O)c2)nc1N1CCN(c2ccccc2)CC1 | binding, competition with immobilised ligand | 1 µM | 100%
Nc1ncc2c(n1)-c1c([nH]c3ccc(C#CC4CC4)cc13)CCCC2 | binding, competition with immobilised ligand | 1 µM | 19%
FC(F)(F)Oc1cccc(-c2cnc3ccc(-c4ccncc4)nn23)c1 | binding, competition with immobilised ligand | 5 µM | 49%
O=C(Nc1c[nH]nc1C(=O)NC1CCNCC1)c1cc(F)cc(F)c1 | binding, competition with immobilised ligand | 1 µM | 87%
O=C(c1ccc(Nc2ncc(Cl)c(-c3cc4ccccc4s3)n2)cc1)N1CCC(N2CCCC2)CC1 | binding, competition with immobilised ligand | 1 µM | 32%
CN(C)c1ncnc(-c2ccc3nc(Nc4cc(CN5CCN(C(=O)CC(F)(F)F)CC5)ccn4)[nH]c3c2)c1Cl | cell-free assay, competition with immobilised ligand | 1 µM | 95%
CN(CCCC(F)(F)F)c1nccc(-c2cnn3ncccc23)n1 | binding | 1 µM | 88%
O=C(c1ccc(Nc2ncc(Cl)c(-c3ccc(Cl)s3)n2)cc1)N1CCC(N2CCCC2)CC1 | binding, competition with immobilised ligand | 1 µM | 14%
C[C@@H]1CN(c2cc(-c3n[nH]c4ccc(OC5(C)CC5)cc34)ncn2)C[C@H](C)O1 | cell-free assay, competition with immobilised ligand | 0.1 µM | 77%
C[C@H]1CCN(c2nccc(-c3cnn4ncccc34)n2)C1 | binding | 1 µM | 94%
O=C1CCc2cc(Nc3cc(OC4CCOCC4)c([N+](=O)[O-])cc3Cl)ccc2N1 | cell-free assay, competition with immobilised ligand | 1 µM | 90%
CC1CCCN1c1nccc(-c2cnn3ncccc23)n1 (stereo not shown) | binding | 1 µM | 100%
O=C(c1ccc(Nc2nccc(-c3cc4ccccc4s3)n2)cc1)N1CCC(N2CCCC2)CC1 | binding, competition with immobilised ligand | 1 µM | 37%
N[C@H]1CCN(c2nccc(-c3cnn4ncccc34)n2)C1 | binding | 1 µM | 100%
O=C(NCc1ncc(C(F)(F)F)cc1Cl)c1ccc2c(c1)C1(CCS(=O)(=O)CC1)[C@@H](C1CC1)N2S(=O)(=O)c1ccc(F)cc1 | cell-free assay, competition with immobilised ligand | 1 µM | 78%
CCN1CCN(Cc2ccc(C(=O)Nc3ccc(C)c(Oc4ccc5c(c4)CC(=O)N5)c3)cc2C(F)(F)F)CC1 | binding, competition with immobilised ligand | 1 µM | 100%
CN1CCN(c2cnc3c(C4CCN(C(=O)c5ccc(OC(F)(F)F)cc5N)CC4)ncnc3c2)CC1 | cell-free assay, competition with immobilised ligand | 1 µM | 100%
COc1ccnn2ncc(-c3ccnc(N(C)C)n3)c12 | binding | 1 µM | 100%
CN(C)C(=O)Cn1cc(-c2nc(C3(c4ccc(-c5cnc(N)nc5)cc4)CC3)no2)cn1 | cell-free assay, competition with immobilised ligand | 1 µM | 94%
CN(c1nccc(-c2cnn3ncccc23)n1)C1CC1 | binding | 1 µM | 98%
